Only a selection was taken, and hits are over-represented in it overall.
KDM4C inh: inhibitors of human demethylase GASC-1 KDM4C | Q9H3R0 | GST-KDM4C 2-372, H3K9me3 peptide, LANCE TR-FRET | inhibition, % at 12.5 µM | 0.15% of 96,000 active;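 active means mean replicate inhibition above about 25%, with at least 55% of replicates also reaching it, limit read from the data, passing the limit was not always enough; inconclusive means only one of those two conditions met; inactive means neither condition met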
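Test system – GST-tagged GASC-1 (JMJD2C) catalytic fragment, aa 2-372 · Medium – HEPES buffer, pH 7.5, plus ascorbate · Reagent – H3K9me3 peptide with Fe(II)/2OG · Compound – one test concentration per compound · Timing – 30 min reaction, 60 min detection, RT · Technique – TR-FRET with Eu antibody and ULight streptavidin, EDTA stop · Read-out basis – inhibition from TR-FRET ratio decrease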
IDH1 mut inh: blocks human IDH1 R132H reductase activity; AID 624101; diaphorase/resazurin fluorescence, 60 min; 0.18% of 70,000 active; O75874; inhibition, % at 10 µM; in the data active means inhibition above about 34%; inconclusive means no clear call, values can overlap the other calls; inactive means below about 11%
Target sequence (O75874 whole entry R132H): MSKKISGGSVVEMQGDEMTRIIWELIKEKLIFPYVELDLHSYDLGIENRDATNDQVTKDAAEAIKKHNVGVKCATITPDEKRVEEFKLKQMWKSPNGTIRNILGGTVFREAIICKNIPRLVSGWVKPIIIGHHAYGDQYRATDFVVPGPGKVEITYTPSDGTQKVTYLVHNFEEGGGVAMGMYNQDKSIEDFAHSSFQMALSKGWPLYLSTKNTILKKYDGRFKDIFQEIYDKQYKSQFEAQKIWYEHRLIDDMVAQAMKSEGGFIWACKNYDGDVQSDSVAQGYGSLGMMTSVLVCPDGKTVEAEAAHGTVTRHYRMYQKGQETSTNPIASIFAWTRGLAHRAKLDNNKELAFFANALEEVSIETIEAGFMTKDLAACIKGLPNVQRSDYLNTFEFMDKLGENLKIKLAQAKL
T cruzi growth-1: blocks T. cruzi growth in NIH3T3 culture; 5.9% of 77,000 active; T. cruzi beta-gal in NIH3T3, GalScreen luminescence, 90 h; inhibition, % at 8.34 µM; AID 624255;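 active means mean inhibition above about 93%, with at least 55% of replicates each passing it, limit read from the data, passing the limit was not always enough; inconclusive means only one of those two conditions holds; inactive means neither condition holds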
T cruzi growth-2: blocks T. cruzi growth in NIH3T3 host cells; shares compounds with T cruzi growth-1; T. cruzi beta-gal in NIH3T3, GalScreen luminescence, 90 h; inhibition, % at 8.35 µM; 72% of 5,600 active; AID 651739;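 active means mean replicate inhibition above about 95% and at least 55% of replicates individually reaching it, limit read from the data; inconclusive means only one of the two criteria is met; inactive means neither criterion is met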
T cruzi growth-3: blocks T. cruzi growth in NIH3T3 host cells. shares compounds with T cruzi growth-1. T. cruzi beta-gal in NIH3T3, GalScreen luminescence, 90 h. inhibition, % at 2.09 µM. 21% of 5,600 active. AID 651740;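 active means mean inhibition above about 95%, with at least 55% of replicates also reaching it, limit read from the data; inconclusive means meets just one of the two conditions; inactive means meets neither condition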
NIH3T3 tox: NIH/3T3 (mouse) viability loss. shares compounds with T cruzi growth-1. NIH/3T3 viability, CellTiter-Glo ATP luminescence, 90 h. cytotoxicity (signal decrease), % at 8.35 µM. 14% of 5,600 active. AID 651742;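 active means mean signal decrease across replicates above about 35% based on untreated-well scatter, with enough replicates individually passing, limit read from the data; inconclusive means no rule stated though some were filed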
3T3 cytotox 2: kills mouse NIH/3T3 fibroblasts. NIH/3T3 viability, CellTiter-Glo ATP luminescence, 90 h. AID 651744. 56% of 5,600 active. inhibition, % at 24.9 µM. shares compounds with T cruzi growth-1;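 active means mean loss of cell viability signal at or above a set limit, and enough replicates individually reaching it; inconclusive means meets only the mean limit or only the replicate share; inactive means meets neither condition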
Each line names hits and unclear results; the compound was inactive in the other large screens (follow-up assays come after a bar, where shown); ! = not active in a repeat.

C[C@@H]1CN([C@@H](C)CO)C(=O)Cc2cc(NC(=O)Nc3ccc4c(c3)OCO4)ccc2O[C@H]1CN(C)Cc1ccc(Oc2ccccc2)cc1	none
COc1ccc(S(=O)(=O)N(C)C[C@@H]2Oc3cc(C#CC4CC4)ccc3S(=O)(=O)N([C@@H](C)CO)C[C@H]2C)cc1	T cruzi growth-1 112 | T cruzi growth-2 102 | T cruzi growth-3 inactive | NIH3T3 tox 53 | 3T3 cytotox 2 40
C[C@H]1CN([C@@H](C)CO)C(=O)Cc2cc(NC(=O)C3CC3)ccc2O[C@H]1CN(C)Cc1ccc(C(F)(F)F)cc1	none
COc1cccc(C#Cc2cnc3c(c2)C(=O)N([C@H](C)CO)C[C@@H](C)[C@H](CN(C)C(=O)C2CCCCC2)O3)c1	none
CN(C)C(=O)c1ccc(-c2ccc([C@H]3[C@@H](C#N)N(C(=O)C4CCCCC4)[C@H]3CO)cc2)cc1	T cruzi growth-1 inconclusive (no result: IDH1 mut inh) | T cruzi growth-2 inactive | T cruzi growth-3 inactive | NIH3T3 tox inactive | 3T3 cytotox 2 27
COCC#Cc1ccc2c(c1)O[C@@H](CN(C)Cc1ccccc1F)[C@@H](C)CN([C@H](C)CO)S2(=O)=O	none
CC(C)NC(=O)Nc1ccc2c(c1)C(=O)N([C@H](C)CO)C[C@@H](C)[C@@H](CN(C)C(=O)CCCN(C)C)OCCCC[C@@H](C)O2	none
C[C@H]1CCCCO[C@@H](CN(C)S(=O)(=O)c2ccc(Cl)cc2)[C@@H](C)CN([C@@H](C)CO)C(=O)c2cc(NS(=O)(=O)c3ccc(Cl)cc3)ccc2O1	none
C[C@H]1CN([C@@H](C)CO)S(=O)(=O)c2ccc(-c3ccncc3)cc2O[C@H]1CN(C)Cc1ccc(Oc2ccccc2)cc1	none
O=C(Nc1c(F)cccc1F)C1CN(S(=O)(=O)c2ccccc2)CCN1S(=O)(=O)c1ccccc1 (configuration not stated)	none (no result: KDM4C inh, T cruzi growth-1)
COc1ccc(NC(=O)N(C)C[C@H]2Oc3ccc(NS(=O)(=O)c4ccc(Cl)cc4)cc3CC(=O)N([C@H](C)CO)C[C@H]2C)cc1	none (no result: IDH1 mut inh)
COc1cccc(NC(=O)N(C)C[C@H]2Oc3cc(C#Cc4ccccc4)ccc3S(=O)(=O)N([C@H](C)CO)C[C@@H]2C)c1	T cruzi growth-1 94 (no result: KDM4C inh) | T cruzi growth-2 113 | T cruzi growth-3 inactive | NIH3T3 tox inactive | 3T3 cytotox 2 inactive
C[C@@H]1CCCCO[C@H](CN(C)C(=O)Nc2cccc3ccccc23)[C@H](C)CN([C@H](C)CO)C(=O)c2cc(NS(=O)(=O)c3ccccc3)ccc2O1	none (no result: IDH1 mut inh, T cruzi growth-1)
C[C@@H]1CCCCO[C@H](CN(C)Cc2ccncc2)[C@H](C)CN([C@@H](C)CO)C(=O)c2cc(NC(=O)c3ccccc3)ccc2O1	none (no result: IDH1 mut inh)
C[C@@H]1CCCCO[C@H](CN(C)Cc2ccc(Cl)c(Cl)c2)[C@@H](C)CN([C@@H](C)CO)C(=O)c2cc(NC(=O)Nc3ccc(C(F)(F)F)cc3)ccc2O1	none (no result: IDH1 mut inh)
NC(=O)COc1ccc(NC(=O)c2cc(-n3cnnc3)ccc2Cl)cc1	none (no result: KDM4C inh, T cruzi growth-1)
CCC(=O)N1CC[C@@H]2[C@H]1c1cc(-c3ccc(OC)cc3)ccc1N(C)[C@H]2CO	none (no result: IDH1 mut inh)
C[C@@H]1CN([C@@H](C)CO)S(=O)(=O)c2ccc(C#Cc3ccc(F)cc3)cc2O[C@@H]1CN(C)C(=O)NC1CCCC1	T cruzi growth-1 115 | T cruzi growth-2 101 | T cruzi growth-3 inactive | NIH3T3 tox inactive | 3T3 cytotox 2 74
C[C@@H]1CCCCO[C@H](CN(C)C(=O)Nc2ccc3c(c2)OCO3)[C@H](C)CN([C@@H](C)CO)C(=O)c2cc(NC(=O)Nc3ccc4c(c3)OCO4)ccc2O1	none
C[C@H]1CN([C@@H](C)CO)C(=O)CCCn2cc(nn2)CO[C@@H]1CN(C)C(=O)Cc1ccccc1	T cruzi growth-1 131! | T cruzi growth-2 inactive | T cruzi growth-3 inactive | NIH3T3 tox inactive | 3T3 cytotox 2 inactive
C[C@@H]1CN([C@@H](C)CO)C(=O)c2cc(Br)cnc2O[C@@H]1CN(C)C(=O)c1ccccn1	none (no result: T cruzi growth-1)
CN(CC(=O)O)S(=O)(=O)c1ccc2c(c1)OCCO2	none (no result: KDM4C inh, T cruzi growth-1)
CC(C)NC(=O)N(C)C[C@@H]1OCCCC[C@H](C)Oc2ccc(NC(=O)Nc3ccc(C(F)(F)F)cc3)cc2C(=O)N([C@H](C)CO)C[C@@H]1C	T cruzi growth-1 100 | T cruzi growth-2 100 | T cruzi growth-3 inactive | NIH3T3 tox inactive | 3T3 cytotox 2 inactive
CO[C@H](CN(C)C(=O)Nc1ccc(C(F)(F)F)cc1)[C@@H](C)CN(Cc1ccccc1Cl)[C@H](C)CO	T cruzi growth-1 98 | T cruzi growth-2 103 | T cruzi growth-3 inactive | NIH3T3 tox 45 | 3T3 cytotox 2 103
O=C(Cc1ccccn1)NCC[C@H]1CC[C@@H](NS(=O)(=O)c2ccccc2)[C@@H](CO)O1	none
COc1ccc(S(=O)(=O)N(C)C[C@@H]2Oc3cc(C#CC4CCCC4)ccc3S(=O)(=O)N([C@@H](C)CO)C[C@@H]2C)cc1	none (no result: IDH1 mut inh)
COc1ccccc1NC(=O)N[C@H]1CC[C@H](CC(=O)NCc2ccc(Cl)c(Cl)c2)O[C@@H]1CO	none
O=C(Nc1cc(F)ccc1F)N1CCCCN2[C@H](C1)[C@@H](c1ccc(-c3ccccc3)cc1)[C@@H]2CO	T cruzi growth-1 99 (no result: IDH1 mut inh) | T cruzi growth-2 101 | T cruzi growth-3 102 | NIH3T3 tox 62 | 3T3 cytotox 2 106
COc1ccccc1-c1cnc2c(c1)C(=O)N([C@H](C)CO)C[C@@H](C)[C@@H](CN(C)C(C)=O)O2	T cruzi growth-1 99 | T cruzi growth-2 inconclusive | T cruzi growth-3 inactive | NIH3T3 tox inactive | 3T3 cytotox 2 inactive
C[C@@H]1CN([C@@H](C)CO)C(=O)c2cc(NS(=O)(=O)c3ccc(Cl)cc3)ccc2O[C@@H](C)CCCCO[C@@H]1CN(C)Cc1ccc(C(F)(F)F)cc1	T cruzi growth-1 96 | T cruzi growth-2 inactive | T cruzi growth-3 116 | NIH3T3 tox inactive | 3T3 cytotox 2 93
C[C@@H]1CN([C@H](C)CO)C(=O)Cc2cc(NC(=O)Cc3cn(C)c4ccccc34)ccc2O[C@@H]1CN(C)Cc1ccccc1	T cruzi growth-1 99.6 (no result: IDH1 mut inh) | T cruzi growth-2 103.9 | T cruzi growth-3 inactive | NIH3T3 tox inactive | 3T3 cytotox 2 40.2
C[C@H](CO)N1C[C@H](C)[C@H](CN(C)Cc2ccc3c(c2)OCO3)OCCCC[C@H](C)Oc2ccc(NC(=O)Nc3ccc4c(c3)OCO4)cc2C1=O	none (no result: T cruzi growth-1)

Bioassay records as filed in PubChem.
